# According to ChEMBL document CHEMBL4049451, “Exploring the Role of N6-Substituents in Potent Dual Acting 5'-C-Ethyltetrazolyladenosine Derivatives: Synthesis, Binding, Functional Assays, and Antinociceptive Effects in Mice ∇” (J Med Chem, 2017):
# Active and inactive are the calls of the source. No cut-off for these calls is given here.
# Legend:
# Adenosine receptor A3 [1] = target: T1, Adenosine receptor A3 (Homo sapiens, UniProt P0DMS8); experiment: Displacement of [3H]HEMADO from recombinant human adenosine […] receptor expressed in CHO cell membranes after 3 hrs by microbeta scintillation counting
# T1 sequence (P0DMS8 whole entry): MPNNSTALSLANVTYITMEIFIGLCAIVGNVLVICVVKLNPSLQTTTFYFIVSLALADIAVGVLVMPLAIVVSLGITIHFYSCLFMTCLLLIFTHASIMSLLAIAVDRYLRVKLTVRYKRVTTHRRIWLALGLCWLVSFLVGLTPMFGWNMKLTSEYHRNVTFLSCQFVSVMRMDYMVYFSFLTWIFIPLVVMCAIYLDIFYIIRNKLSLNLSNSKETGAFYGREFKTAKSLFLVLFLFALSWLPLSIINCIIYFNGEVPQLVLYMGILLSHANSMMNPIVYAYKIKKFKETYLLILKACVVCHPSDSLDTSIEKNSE
# Summary of the method: (§1)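 CHO membranes with stable human A1, A2A, A3 or rat A3 (1000g then 100 000g spin, stored -80 °C). Competition: hA1 1 nM [3H]CCPA, nonspecific with 1 mM theophylline; hA2A 10 nM [3H]NECA; hA3 1 nM [3H]HEMADO; rA3 30 nM [3H]NECA; latter three nonspecific with 100 μM R-PIA.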
# Adenosine receptor A2a [2] = target: T2, Adenosine receptor A2a (Homo sapiens, UniProt P29274); experiment: Agonist activity at recombinant human adenosine A2A receptor expressed in CHO cell membranes assessed as stimulation of adenylyl cyclase activity by [alpha-32P]ATP assay; format: functional, cell-based
# T2 sequence (P29274 whole entry): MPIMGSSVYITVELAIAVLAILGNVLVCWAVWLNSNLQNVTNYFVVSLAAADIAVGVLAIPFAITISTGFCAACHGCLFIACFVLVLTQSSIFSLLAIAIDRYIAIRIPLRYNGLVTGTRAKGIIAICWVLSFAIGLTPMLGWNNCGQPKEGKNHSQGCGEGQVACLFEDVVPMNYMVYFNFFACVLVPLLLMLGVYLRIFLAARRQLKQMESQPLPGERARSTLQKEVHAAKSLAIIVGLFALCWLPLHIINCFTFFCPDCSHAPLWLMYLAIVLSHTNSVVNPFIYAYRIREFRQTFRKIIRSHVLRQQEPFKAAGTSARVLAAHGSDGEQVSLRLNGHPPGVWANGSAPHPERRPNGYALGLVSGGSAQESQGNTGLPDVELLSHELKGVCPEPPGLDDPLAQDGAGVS
# Summary of the method: (§2)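 hA2A or hA2B in CHO cell membranes (one high-speed spin, pellet in 50 mM Tris/HCl pH 7.4, used immediately); agonist stimulation of adenylyl cyclase gives EC50; partial agonism judged as efficacy against 100 μM NECA as full agonist. Geometric means, 95% confidence intervals, n = 3.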
# [3] = target: T3, Adenosine receptor A2b (Homo sapiens) (UniProt P29275); experiment: Partial agonist activity at recombinant human adenosine A2B receptor expressed in CHO cell membranes assessed as stimulation of adenylyl cyclase activity by [alpha-32P]ATP assay relative to NECA; format: functional, cell-based; summary of the method: as §2
# T3 sequence (whole entry): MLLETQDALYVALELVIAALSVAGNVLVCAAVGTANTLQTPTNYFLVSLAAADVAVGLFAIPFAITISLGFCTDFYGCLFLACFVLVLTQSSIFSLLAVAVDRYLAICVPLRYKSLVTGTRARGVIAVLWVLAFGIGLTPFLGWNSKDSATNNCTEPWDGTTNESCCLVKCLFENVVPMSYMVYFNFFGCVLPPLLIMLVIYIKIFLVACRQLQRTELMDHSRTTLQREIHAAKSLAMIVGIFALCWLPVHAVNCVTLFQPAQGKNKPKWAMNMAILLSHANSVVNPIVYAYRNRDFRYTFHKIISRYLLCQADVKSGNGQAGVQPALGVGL
# Homo sapiens [4] = species on record: Homo sapiens; experiment: Selectivity ratio of Ki for recombinant human adenosine A2A receptor expressed in CHO cell membranes to Ki for recombinant human adenosine A1 receptor expressed in CHO cell membranes; format: cell-based; summary of the method: as §1
# Adenosine receptor A3 [5] = target: T1, Adenosine receptor A3; experiment: Antagonist activity at recombinant human adenosine A3 receptor expressed in CHO cell membranes assessed as reversal of NECA-mediated inhibition of adenylyl cyclase activity after 10 mins by [alpha-32P]ATP assay; format: functional, cell-based
# Adenosine receptor A1 [6] = target: T4, Adenosine receptor A1 (Homo sapiens, UniProt P30542); experiment: Displacement of [3H]CCPA from recombinant human adenosine A1 receptor expressed in CHO cell membranes after 3 hrs by microbeta scintillation counting; summary of the method: as §1
# T4 sequence (P30542 whole entry): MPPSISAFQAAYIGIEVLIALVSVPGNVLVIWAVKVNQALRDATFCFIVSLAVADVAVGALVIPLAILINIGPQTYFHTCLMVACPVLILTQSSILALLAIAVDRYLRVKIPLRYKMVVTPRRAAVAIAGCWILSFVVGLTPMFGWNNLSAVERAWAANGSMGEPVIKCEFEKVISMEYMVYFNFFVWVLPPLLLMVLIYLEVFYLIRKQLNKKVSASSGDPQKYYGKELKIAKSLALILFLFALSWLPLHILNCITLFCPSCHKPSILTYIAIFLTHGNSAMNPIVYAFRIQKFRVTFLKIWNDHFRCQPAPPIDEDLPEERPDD
# Adenosine receptor A1 [7] = target: T4, Adenosine receptor A1; experiment: Agonist activity at recombinant human adenosine A1 receptor expressed in CHO cell membranes assessed as inhibition of forskolin-stimulated adenylyl cyclase activity after 10 mins in presence of [alpha-32P]ATP; format: functional, cell-based
# Summary of the method: (§3)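 hA1 in CHO cell membranes (single high-speed spin, resuspended in 50 mM Tris/HCl pH 7.4, used immediately); agonist inhibition of forskolin-stimulated adenylyl cyclase; efficacy relative to CCPA as reference full agonist (100%). Geometric means with 95% confidence intervals, n = 3.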
# Homo sapiens [8] = species on record: Homo sapiens; experiment: Selectivity ratio of Ki for recombinant human adenosine A2A receptor expressed in CHO cell membranes to Ki for recombinant human adenosine A3 receptor expressed in CHO cell membranes; format: cell-based; summary of the method: as §1
# [9] = Selectivity ratio of Ki for recombinant rat adenosine A3 receptor expressed in CHO cell membranes to Ki for recombinant human adenosine A3 receptor expressed in CHO cell membranes; format: cell-based; summary of the method: as §1
# [10] = target: Adenosine receptors; A1 & A3 (Homo sapiens) (UniProt P30542+P0DMS8); experiment: Selectivity ratio of Ki for recombinant human adenosine A3 receptor expressed in CHO cell membranes to Ki for recombinant human adenosine A1 receptor expressed in CHO cell membranes; format: cell-based; summary of the method: as §1
# Adenosine receptor A2a [11] = target: T2, Adenosine receptor A2a; experiment: Displacement of [3H]NECA from recombinant human adenosine A2A receptor expressed in CHO cell membranes after 3 hrs by microbeta scintillation counting; summary of the method: as §1
# Adenosine receptor A2b = target: T5, Adenosine receptor A2b (Homo sapiens, UniProt P29275); experiment: Agonist activity at recombinant human adenosine A2B receptor expressed in CHO cell membranes assessed as stimulation of adenylyl cyclase activity by [alpha-32P]ATP assay; format: functional, cell-based; summary of the method: as §2
# T5 sequence (P29275 whole entry): T3 sequence (whole entry)
# Adenosine receptor A3 [12] = target: T6, Adenosine receptor A3 (Rattus norvegicus, UniProt P28647); experiment: Displacement of [3H]NECA from recombinant rat adenosine A3 receptor expressed in CHO cell membranes after 3 hrs by microbeta scintillation counting; summary of the method: as §1
# T6 sequence (P28647 whole entry): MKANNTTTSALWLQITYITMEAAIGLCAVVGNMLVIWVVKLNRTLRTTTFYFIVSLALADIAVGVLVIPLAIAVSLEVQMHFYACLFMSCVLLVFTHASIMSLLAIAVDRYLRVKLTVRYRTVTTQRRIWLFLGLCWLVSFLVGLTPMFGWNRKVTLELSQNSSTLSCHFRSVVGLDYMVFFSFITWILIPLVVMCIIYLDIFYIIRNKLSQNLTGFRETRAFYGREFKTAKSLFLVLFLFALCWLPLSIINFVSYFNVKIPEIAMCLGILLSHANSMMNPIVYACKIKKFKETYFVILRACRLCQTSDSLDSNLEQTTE
# [13] = target: T3, Adenosine receptor A2b (Homo sapiens); experiment: Agonist activity at recombinant human adenosine A2B receptor expressed in CHO cell membranes assessed as stimulation of adenylyl cyclase activity relative to NECA; format: functional, cell-based; summary of the method: as §2
# Adenosine receptor A2a [14] = target: T2, Adenosine receptor A2a; experiment: Agonist activity at recombinant human adenosine A2A receptor expressed in CHO cell membranes assessed as stimulation of adenylyl cyclase activity relative to NECA; format: functional, cell-based; summary of the method: as §2
# Mus musculus [15] = experiment: Antinociceptive activity in formalin induced nociceptive mouse model assessed as reduction in late nociceptive behavior administered via ip 10 mins prior to formalin induction measured for 15 to 60 mins; format: functional, organism-based
# Summary of the method: (§4)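 Mice, randomized, n = 8–10 per group; ip compound or vehicle (10% DMSO in 0.9% NaCl) 10 min before formalin (1.25% in saline, 30 μL) into dorsal hind paw. Lifting, licking, shaking, flinching timed every 5 min for 60 min; phase 1 0–7 min, phase 2 15–60 min; mean ± SEM.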
# [16] = Lipophilicity, log P of the compound; format: physicochemical; details: octanol/water
# [17] = target: T7, Adenosine receptor A1 (Homo sapiens) (UniProt P30542); experiment: Agonist activity at recombinant human adenosine A1 receptor expressed in CHO cell membranes assessed as inhibition of forskolin-stimulated adenylyl cyclase activity after 10 mins relative to CCPA; format: functional, cell-based; summary of the method: as §3
# T7 sequence (whole entry): T4 sequence (P30542 whole entry)
# Mus musculus [18] = experiment: Antinociceptive activity in formalin induced nociceptive mouse model assessed as reduction in nociceptive behavior at 0.5 mg/kg, ip administered 10 mins prior to formalin induction measured for 15 to 60 mins; format: functional, organism-based; summary of the method: as §4
# Mus musculus [19] = experiment: Antinociceptive activity in formalin induced nociceptive mouse model assessed as reduction in nociceptive behavior at 0.5 mg/kg, ip administered 10 mins prior to formalin induction measured up to 7 mins; format: functional, organism-based; summary of the method: as §4
# Mus musculus [20] = experiment: Antinociceptive activity in formalin induced nociceptive mouse model at 1 mg/kg, ip administered 10 mins prior to formalin induction measured up to 60 mins; format: functional, organism-based; summary of the method: as §4
Ki (Adenosine receptor A3 [1]),EC50 (Adenosine receptor A2a [2]),Activity [3],EC50 (Adenosine receptor A3 [5]),Ki (Adenosine receptor A1 [6]),EC50 (Adenosine receptor A1 [7]),Ratio Ki [10],Ki (Adenosine receptor A2a [11]),EC50 (Adenosine receptor A2b),Ki (Adenosine receptor A3 [12]),Efficacy (Adenosine receptor A2a [14]),logP [16],Efficacy [17],Structure (SMILES),Ratio Ki (Homo sapiens [4]),Ratio Ki (Homo sapiens [8]),Ratio Ki [9],other results
0.875 nM,21.6 nM,86%,5.4 nM,0.864 nM,7.66 nM,1,146 nM,222 nM,66 nM,,,,CCn1nnc([C@H]2O[C@@H](n3cnc4c(NC5CC5)ncnc43)[C@H](O)[C@@H]2O)n1,170,168,76,
0.386 nM,6.71 nM,,2.2 nM,1.41 nM,58.5 nM,0.27,29.8 nM,592 nM,2.69 nM,> 90%,2.57,> 90%,CCn1nnc([C@H]2O[C@@H](n3cnc4c(NCc5cccc(Cl)c5)ncnc43)[C@H](O)[C@@H]2O)n1,21,77,6.9,Efficacy [13]: > 90%; Activity (Mus musculus [15]): Dose-dependent effect
,,,,,,,,,,,,,CNC(=O)[C@H]1O[C@@H](n2cnc3c(NCc4cccc(I)c4)nc(Cl)nc32)[C@H](O)[C@@H]1O,,,,Activity (Mus musculus [18]): inactive; Activity (Mus musculus [19]): inactive
,,,,,,,,,2.53 nM,,4.06,,CCn1nnc([C@H]2O[C@@H](n3cnc4c(NCc5cccc(I)c5)nc(Cl)nc43)[C@H](O)[C@@H]2O)n1,,,,Activity (Mus musculus [20]): inactive
1.2 nM,14.4 nM,86%,12.5 nM,3.73 nM,147 nM,0.32,74 nM,1100 nM,9.26 nM,> 90%,,> 90%,"CCn1nnc([C@H]2O[C@@H](n3cnc4c(NCc5cccc(F)c5)ncnc43)C(O)C2O)n1 (single isomer, unassigned)",20,62,7.7,
